# In the RNAGym collection of RNA variant scans (doi:10.1126/science.aae0568):
# Variants at the floor of the assay were thinned out.
# B1: tRNA (parent)
# chain: GUUCCGUUGGCGUAAUGGUAACGCGUCUCCCUCCUAAGGAGAAGACUGCGGGUUCGAGUCCCGUACGGAACG
# Variants of: B1
# Assay: yeast fitness relative to wild type (ratio to wild type); higher = fitter; tRNA-Arg(CCU), competitive growth, 37 C, YPD
# Outline: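 A pool of Saccharomyces cerevisiae strains, each with a tRNA-Arg(CCU) gene variant at the native genomic locus, was competed in YPD at 37°C for 24 hours across six parallel replicates. The variants had been chemically synthesised at a 3% per-site mutation rate over 69 sites, and gene amplicons before and after competition were read by 100-nucleotide paired-end sequencing. Darwinian fitness relative to wild type rested on changes in genotype frequencies. Genotypes required ≥ 100 starting reads, and estimates < 0.5 were set to 0.5.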
row,Variant,yeast fitness
1,GUUCCGUUGGGGUAAUGGUAACGCGUCUCCCUCCUAAGGAGCAGACAGCGGGUUCGAGUCCCCUACGGCACG [C11G A42C U47A G63C A69C],≤ 0.5
2,GUUCAGUUGGCGUAAUGGUAAGGCGUCUACCUCCUAAGGAGAAGACUGCGGGUUCGAGUCCCGUACAGAACG [C5A C22G C29A G67A],0.531
3,GUUCCGUUGGCGUCAUGGUAACGCGUCUCCCUCAUAAGGAGAAGACUGCGGGUUCGAGUCCCGUACGGAACG [A14C C34A],0.565
4,GUUCCGUUGGAGGAAUGGUAACGCGUCUCCCUCCUAAGGAGAAGACUGCGAGUUCGAGUCCCGUACGGAACG [C11A U13G G51A],≤ 0.5
5,GUUCCGUUGGCGUAAUGGUAACGCGUCACCAUCCUAAGGAGAAGACUGCGGGUUCGAGUCCCGUACGGAACG [U28A C31A],0.687
6,GUUCCGUUGGCAUAAUGGUAACGCGUCUCCCUCCUAAGGCGAAGACUGCGGGUUCGAGUCCCGUCCGGAACG [G12A A40C A65C],0.655
7,GUUACGUUGGCGUAAUGGUAACGCGUCUCCCUCCUAAGGAGAAGCCUGCGGGUUCGAGUCCCGUACGGAACG [C4A A45C],0.754
8,GUUCCGUUGGCGUACUGGUAACGCGUGUCCCUCCUAAGGAGAAGACUAGGGGUUCGAGUCCCGUACGGAACG [A15C C27G G48A C49G],≤ 0.5
9,GUUCCGUUGGCGUAAUGGUAGCGCGUCUCCCUCCUAAGGAGAAAACUGCGGGUUCGAGUCCCGUACGGCACG [A21G G44A A69C],≤ 0.5
10,GUUCCGUUGGCGUAAUGGUAAUGCGUCUCCGUCCUAAGGAGAUGACUGCGGGUUCGAGUACCGUACGGAACG [C22U C31G A43U C60A],≤ 0.5
11,GUUCCGUUAGCGUAAUGGUAACGCGUCUUCCUCCUAAGGAGAAGAUUGCGGGUUCGAGUCCCGUAUGGAACG [G9A C29U C46U C66U],0.637
12,GUUCGGGUGGCGUAAUGGUAACGCGUCUCCCUACUAAGGAGAAGACUGCGGGUUCGAGUCCCGUACGGAACG [C5G U7G C33A],0.519
13,GUUCCGUUGGCAUAAUGGUAACGCGUCUCCCUCCAAAGGAGAAGACUGCGGGUUCGAAUCCCGUACGAAACG [G12A U35A G58A G68A],0.561
14,GUUCCGUUGGCGUAAUGGUAACGCGUAUCCCUCCUAUGGAGAAGACUGCGGGUUCGAGUCUCGUACGGAACG [C27A A37U C61U],≤ 0.5
15,GUUCAGUUGGCGAAAUGGUAACGCGUGUCCCUCCUAGGGAGAAGACUGCGGGUUCGAGUCCCGUACGGAACG [C5A U13A C27G A37G],≤ 0.5
16,GUUCCGUUGGCGUGCUGGUAACGCGACUCCCUCCUAAGGAGAAGACUCUGGGUUCGAGCCCCGUACGGAACG [A14G A15C U26A G48C C49U U59C],≤ 0.5
17,GUUCCGUUGGCGUAAUGGUAACGCGUCUCCCACUUAAGGAGAAGACUGCGGGUUCGAGUCCCGUACGGAACG [U32A C34U],0.531
18,GUUCCGUUGGCGUCAUGGUACCGCGUCUCCCUCCUAAGGAGAAGACUGCGGGUUCGAGUCCCGUACGGAACG [A14C A21C],0.609
19,GUUCCGUUGGGGUAAUGGUAACGCGUCUCCCUCCUAAGGAGAAGACUGCGGGUUCGAGUGCCGUACGGAACG [C11G C60G],0.713

row,Variant,yeast fitness
1,GUUCCGUUGGCGUUAUGGUAACGCGUCUCCCUCCUAAGGAGAAGACUGCGGGUUCGAGACCCGUACAGAACG [A14U U59A G67A],0.578
2,GUUCCGUUGGCGUAAUGGUAACGGGUCUCCCUCCUAAGGAGAAGACUGCGCGUUCGAGUCCCGUACGGAACG [C24G G51C],0.537
3,GUUCCGUUGGCGUUAUGGUAACGCGUCUCCCUCCUAAGGAGAAGACUGCGGGUUGGAGUCCCGUACGGAACG [A14U C55G],0.578
4,GUUCCGUUGGCGUAAUGGUAACGCGUCUCCCUCCUAAGGAGAAGACUACGGGUCCGAGUCCCGUACGGCACG [G48A U54C A69C],0.686
5,GUUCCGUUGGCGUAAUGGUAAAGCGUCUCCCUCCUAAGGAGAAGACUGCGGGUUCGAGUCCCAUACGGAACG [C22A G63A],0.983
6,GUUCCGUAGGUGUAAUGGUCACGCGUCUCCCUCCUAAGGAGAAGACUGCGGGUUCGAGUCCCGUACGGAACG [U8A C11U A20C],≤ 0.5
7,GUUCCGUUGGCGUAGUGGUAACGCGUCUCCGUCCCAAGGAGACGACUGCGGGUUCGAGUCCCGUACGGAACG [A15G C31G U35C A43C],0.586
8,GUUCCGUUGACGUAAUGGUAACGCGUCUCCCUCGUAAGGCGAAGAGUGCGGGUUCGAGUCCCGUACGGAACG [G10A C34G A40C C46G],≤ 0.5
9,GUUCCGUUGGAGUAAUGGUAACGCGUAUACCUCCUAAGGAGCAGACAGCGGAUUCGAGCCCCGUACGGAACG [C11A C27A C29A A42C U47A G52A U59C],0.503
10,GUUUCGUUGGCGUAAUGGUAACCCGUCUCCCUCCUAAGGAGAAGACUGCGGGUUCGAGUCCCGUACGGAACG [C4U G23C],0.716
11,GUUCCGUUGGCGUAAUGGUAUCGCGUCUCCCUCCUAAGGAGAAGACUGCGGGAUCGAGUCCCGUAUGGAACG [A21U U53A C66U],≤ 0.5
12,GUUCCGUUGGCGUAAUGGUAACGCGUCUCCCUCCUAAGGAGAAGACUGCGGGUUCGAGUCCCAUACGGAACG [G63A],0.853
13,GUUCCGUUGGCGUAAUAGUAACGCGGCUGCCUCCUAAGGAGAAGACUGCGGGUUCGAGUCCUGUACGGAGCG [G17A U26G C29G C62U A70G],≤ 0.5
14,GUUCCGUUGGCGUAAUGGUAACGCGUCUCCCUCCUAAGGAGAAGAGUGCGGGUUCGCGUCCCGUACGGAACG [C46G A57C],0.61
15,GGUCCGUUGGCGUAAUGGUGACGCGUCUCCCUCCUAAGGAGAAGAAUGCGGGUUCGAGUCCCGUACGGAACG [U2G A20G C46A],0.618
16,GUUCCGUUGGCGUAAUGGUACCGCGUCUCCCUCCUAAGGAGAAGACCGCGGGUUCGAGUCCCGUCCGGAACG [A21C U47C A65C],≤ 0.5
17,GUUCCGUUGGCGUAAUGGUAACGCGUGUCCCUCCUAAGGAGAAGACUGCGGGUUCGAGUCCCGUACGGAACG [C27G],0.644
18,GUUACGUUGGCGUAAUGGUUACGCGUCUCCCCCCUAAGGAGAUGACUGCGGGUUCGAGUCCCGUACGGAACG [C4A A20U U32C A43U],≤ 0.5
19,GUUCCGCUGGCGUAAUGGUAACGCGUCUCCCUCCUAAGGGGACGACUGCGGGUUCGAGUCCCGUACGGAACG [U7C A40G A43C],0.77
